Measured values gathered from unrelated publications.
Protocols differ between the studies behind these lines.
ALK C1156Y: ALK tyrosine kinase receptor (ALK, Homo sapiens, UniProt Q9UM73, C1156Y)
ALK: ALK tyrosine kinase receptor (ALK, Homo sapiens, UniProt Q9UM73)
ALK L1196M: ALK tyrosine kinase receptor (ALK, Homo sapiens, UniProt Q9UM73, L1196M)

Structure (SMILES) | target | effect on | method | concentration | remaining binding [%]
COc1cnc(Nc2cccc(S(N)(=O)=O)c2)nc1N1CCN(c2ccccc2)CC1 | ALK C1156Y | binding | competition with immobilised ligand | 1 µM | 100
O=C(c1ccc(Nc2nccc(-c3cc4ccccc4s3)n2)cc1)N1CCC(N2CCCC2)CC1 | ALK | binding | competition with immobilised ligand | 1 µM | 84
N[C@@H]1CCN(c2nccc(-c3cnn4ncccc34)n2)C1 | ALK L1196M | binding | – | 1 µM | 100
C[C@H](c1ccc(F)cc1)N(Cc1cccc(C(=O)O)c1)C(=O)c1cnc2ccccc2c1 | ALK L1196M | cell-free assay | competition with immobilised ligand | 1 µM | 76
CC1CCCN1c1nccc(-c2cnn3ncccc23)n1 (stereo not drawn) | ALK | binding | – | 1 µM | 69
CN1CCN(c2ccc(Nc3nccc(-c4ccccc4)n3)cc2C(F)(F)F)CC1 | ALK C1156Y | binding | – | 10 µM | 60
c1cncc(-c2cccc(Nc3nccc(NC4CCCCC4)n3)c2)c1 | ALK | binding | competition with immobilised ligand | 10 µM | 62
C=CC(=O)N1CCC(C(=O)NCC(=O)N2CCN(c3nc(-c4cnc(N)nc4C(F)F)nc(N4CCOCC4)n3)CC2)CC1 | ALK | binding | competition with immobilised ligand | 1 µM | 71
FC(F)(F)Oc1cccc(-c2cnc3ccc(-c4ccncc4)nn23)c1 | ALK | cell-free assay | competition with immobilised ligand | 5 µM | 100
CN([C@@H]1CCc2c(CC(=O)O)c3cc(S(C)(=O)=O)ccc3n2C1)S(=O)(=O)c1ccc(F)cc1 | ALK L1196M | cell-free assay | competition with immobilised ligand | 1 µM | 89
Nc1ncc2c(n1)-c1c([nH]c3ccc(C#CC4CC4)cc13)CCCC2 | ALK C1156Y | binding | competition with immobilised ligand | 1 µM | 84
CNC(=O)[C@@H]1CC[C@@H](n2c(-c3ccc4cnccc4c3)nc3ccc(C(=O)NCc4cccc(C(N)=O)c4)cc32)C1 | ALK C1156Y | binding | competition with immobilised ligand | 1 µM | 100
O=C(Nc1c[nH]nc1C(=O)NC1CCNCC1)c1cc(F)cc(F)c1 | ALK | binding | competition with immobilised ligand | 1 µM | 91
CO[C@@H](C)c1c(Nc2ccc([C@H](N(C)C(=O)C3CCS(=O)(=O)CC3)C(F)(F)F)cc2)cnc2cc(Cl)nn12 | ALK L1196M | cell-free assay | competition with immobilised ligand | 1 µM | 100
O=C(c1ccc(Nc2ncc(Cl)c(-c3ccc(Cl)s3)n2)cc1)N1CCC(N2CCCC2)CC1 | ALK L1196M | binding | competition with immobilised ligand | 1 µM | 67
CN1CCN(c2ccc(Nc3nccc(-c4cccc([N+](=O)[O-])c4)n3)cc2C(F)(F)F)CC1 | ALK L1196M | binding | – | 10 µM | 76
O=C(NCCCN1CCOCC1)c1ccc(Nc2ncc(Cl)c(-c3ccc(Cl)s3)n2)cc1 | ALK C1156Y | binding | competition with immobilised ligand | 1 µM | 61
COc1ccnn2ncc(-c3ccnc(N(C)C)n3)c12 | ALK | binding | – | 1 µM | 96

Structure (SMILES) | target | effect on | method | concentration | remaining binding [%]
COc1cnc(Nc2cccc(S(N)(=O)=O)c2)nc1N1CCN(c2ccccc2)C(=O)C1 | ALK L1196M | binding | competition with immobilised ligand | 1 µM | 81
Cc1cnn2ncc(-c3ccnc(N(C)C)n3)c2c1 | ALK C1156Y | binding | – | 1 µM | 100
Cc1cnc(Nc2ccc(C(=O)N3CCC(N4CCCC4)CC3)cc2)nc1-c1cc2ccccc2s1 | ALK | binding | competition with immobilised ligand | 1 µM | 42
C[C@H]1CCN(c2nccc(-c3cnn4ncccc34)n2)C1 | ALK C1156Y | binding | – | 1 µM | 99
O=C(NCC1CCOCC1)c1n[nH]cc1NC(=O)c1c(F)cccc1F | ALK C1156Y | binding | competition with immobilised ligand | 1 µM | 99
NS(=O)(=O)c1cc(NC(=O)Cc2ccccc2)ccc1Oc1cccc(Cl)c1 | ALK C1156Y | cell-free assay | competition with immobilised ligand | 1 µM | 88
O=C(c1ccc(Nc2ncc(Cl)c(-c3cc4ccccc4s3)n2)cc1)N1CCC(N2CCCC2)CC1 | ALK L1196M | binding | competition with immobilised ligand | 1 µM | 100
C[C@@H]1CN(c2cc(-c3n[nH]c4ccc(OC5(C)CC5)cc34)ncn2)C[C@H](C)O1 | ALK | cell-free assay | competition with immobilised ligand | 0.1 µM | 65
CN(C)c1nccc(-c2cnc3ncccn23)n1 | ALK C1156Y | binding | – | 1 µM | 82
COc1ncc2cc3ccccc3nc2c1C#N | ALK C1156Y | cell-free assay | competition with immobilised ligand | 5 µM | 96
C[C@@H]1CN(c2ccc3ncc(-c4ccc5[nH]nc(C6CC6)c5c4)n3n2)C[C@H](C)O1 | ALK | binding | competition with immobilised ligand | 0.5 µM | 80
CN(c1nccc(-c2cnn3ncccc23)n1)C1CC1 | ALK L1196M | binding | – | 1 µM | 100
CCCCN(CCCC)C(=O)CN1C[C@H](c2cc(OC)c3c(c2)OCO3)[C@@H](C(=O)O)[C@@H]1CC(C)(C)CCC | ALK C1156Y | cell-free assay | competition with immobilised ligand | 1 µM | 100
C[C@@H](c1ccc(-n2cnc3c(N)ncnc32)cc1)N1CCc2nn(C)c(Cc3ccccc3)c2C1=O | ALK | binding | competition with immobilised ligand | 0.1 µM | 76
C[C@@H]1CN(c2cc(-c3nn(C)c4ccc(OC5(C)CC5)cc34)ncn2)C[C@H](C)O1 | ALK L1196M | cell-free assay | competition with immobilised ligand | 1 µM | 98
O=C(NCCCN1CCOCC1)c1ccc(Nc2nccc(-c3cc4ccccc4s3)n2)cc1 | ALK | binding | competition with immobilised ligand | 1 µM | 100
CN(C)c1nccc(-c2cnn3ncccc23)n1 | ALK C1156Y | binding | – | 1 µM | 71
CCOC(=O)c1cc2cc(-c3cc(C(=O)NCc4ccc(C(=O)O)cc4)nn3C)ccc2[nH]1 | ALK L1196M | cell-free assay | competition with immobilised ligand | 0.1 µM | 98
